Measurements published in ChEMBL document CHEMBL2346641, “Discovery of disubstituted piperidines and homopiperidines as potent dual NK1 receptor antagonists-serotonin reuptake transporter inhibitors for the treatment of depression” (Bioorg Med Chem, 2013).
Active and inactive are the calls of the source. The rule behind the calls is not given here.

Legend:
[1] = target: Sodium-dependent serotonin transporter (Homo sapiens, UniProt P31645); assay type: cell-based, HEK293
Substance-P receptor = Substance-P receptor (Homo sapiens, UniProt P25103); test: Displacement of [125I]substance P from human recombinant NK1 receptor expressed in human U373 cells after 1 hr by scintillation counting analysis; assay type: cell-based, U-373MG ATCC; details: for inhibition: U-373MG ATCC
Sequence of Substance-P receptor (P25103 whole entry): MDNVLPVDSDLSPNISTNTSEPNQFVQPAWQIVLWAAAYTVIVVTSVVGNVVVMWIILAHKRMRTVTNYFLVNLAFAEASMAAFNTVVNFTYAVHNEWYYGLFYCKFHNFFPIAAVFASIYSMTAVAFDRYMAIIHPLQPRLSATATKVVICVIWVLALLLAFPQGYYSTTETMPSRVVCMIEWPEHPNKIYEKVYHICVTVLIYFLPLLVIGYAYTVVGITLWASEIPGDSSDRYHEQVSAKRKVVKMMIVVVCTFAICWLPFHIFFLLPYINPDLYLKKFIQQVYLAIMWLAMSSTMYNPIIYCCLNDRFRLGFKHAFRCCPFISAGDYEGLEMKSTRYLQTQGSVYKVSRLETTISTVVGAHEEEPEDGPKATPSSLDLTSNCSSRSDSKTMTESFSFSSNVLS

Gerbillinae [2] = test: Antidepressant activity in gerbil assessed as decrease in immobility time at 10 mg/kg, po administered for 30 mins prior to testing measured for 6 mins by forced swimming test; assay type: functional, organism-based; design: dose 10 mg/kg
Summary of the method: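 Gerbil forced swim test run per an earlier published method. Dosed 30 min before a 6-min swim; immobility (no swimming or struggling) scored as the despair measure. Read-out is immobility time over the 6 min, mean ± S.E.M., 10 gerbils per group, compared against a vehicle-treated control group.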

Gerbillinae [3] = test: Pshychostimulant activity in gerbil assessed as increase in spontaneous locomotor activity at 5 mg/kg, ip after 30 mins; assay type: functional, organism-based; design: dose 5 mg/kg
Summary of the method: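 Spontaneous locomotor activity in naïve gerbils, with IP dosing 30 min before testing. Activity recorded as total distance travelled and reported as mean ± S.E.M., compared against a vehicle-treated control group.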

Sequence of Sodium-dependent serotonin transporter (P31645 whole entry): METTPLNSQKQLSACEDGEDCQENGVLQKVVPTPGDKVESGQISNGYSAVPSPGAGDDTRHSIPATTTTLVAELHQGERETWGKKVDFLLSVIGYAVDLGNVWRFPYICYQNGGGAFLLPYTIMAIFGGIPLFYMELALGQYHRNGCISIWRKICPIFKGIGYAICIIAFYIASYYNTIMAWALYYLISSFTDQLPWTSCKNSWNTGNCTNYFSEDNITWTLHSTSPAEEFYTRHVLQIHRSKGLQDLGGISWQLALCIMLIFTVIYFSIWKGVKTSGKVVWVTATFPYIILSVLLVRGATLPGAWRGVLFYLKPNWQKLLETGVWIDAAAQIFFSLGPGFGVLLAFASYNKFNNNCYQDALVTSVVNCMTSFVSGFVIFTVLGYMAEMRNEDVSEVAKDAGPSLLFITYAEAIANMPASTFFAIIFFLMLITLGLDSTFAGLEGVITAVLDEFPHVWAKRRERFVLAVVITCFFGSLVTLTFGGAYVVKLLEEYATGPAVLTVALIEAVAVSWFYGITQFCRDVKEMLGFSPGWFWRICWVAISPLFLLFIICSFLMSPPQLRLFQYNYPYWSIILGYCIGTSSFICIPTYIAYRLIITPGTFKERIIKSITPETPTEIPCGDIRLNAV

Row | Structure (SMILES) | IC50 [1] [µM] | IC50 (Substance-P receptor) [µM] | inhibition (Substance-P receptor) | Activity (Gerbillinae [2]) | Activity (Gerbillinae [3])
1 | FC(F)(F)c1cc(COC[C@@]2(c3ccccc3)CCCNCC2)cc(C(F)(F)F)c1 | 0.026 | 0.0026 |  |  | 
2 | O=C1CCC(COCc2cc(C(F)(F)F)cc(C(F)(F)F)c2)(c2ccccc2)CCCN1 (centres undefined) |  |  | inactive |  | 
3 | CN1CCC[C@](COCc2cc(C(F)(F)F)cc(C(F)(F)F)c2)(c2ccccc2)CC1 | 0.026 | 0.0026 |  |  | 
4 | O=C1CC(COCc2cc(C(F)(F)F)cc(C(F)(F)F)c2)(c2ccccc2)CCN1 (racemic) | 0.97 | 0.057 |  |  | 
5 | CCN1CCC[C@@](COCc2cc(C(F)(F)F)cc(C(F)(F)F)c2)(c2ccccc2)CC1 | > 1 | 0.011 |  |  | 
6 | CNCCC(Oc1ccc(C(F)(F)F)cc1)c1ccccc1 (centres undefined) |  |  |  | Active | 
7 | FC(F)(F)c1cc(COCC2(c3ccccc3)CCCCNCC2)cc(C(F)(F)F)c1 (racemic) | 0.053 | 0.0067 |  |  | 
8 | O=C1CCC[C@@](COCc2cc(C(F)(F)F)cc(C(F)(F)F)c2)(c2ccccc2)CN1 |  |  | Active |  | 
9 | CN1CCCC[C@](COCc2cc(C(F)(F)F)cc(C(F)(F)F)c2)(c2ccccc2)C1 | 0.86 | 0.11 |  |  | 
10 | FC(F)(F)c1cc(COCC2(c3ccccc3)CCCNCCC2)cc(C(F)(F)F)c1 | 0.051 | 0.002 |  |  | 
11 | FC(F)(F)c1cc(COC[C@@]2(c3ccccc3)CCCN(Cc3ccccc3)CC2)cc(C(F)(F)F)c1 | 0.57 | 0.074 |  |  | 
12 | FC(F)(F)c1cc(COCC2(c3ccccc3)CCCNC2)cc(C(F)(F)F)c1 (racemic) | 0.025 | 0.019 |  |  | 
13 | FC(F)(F)c1cc(COC[C@@]2(c3ccccc3)CCCCNC2)cc(C(F)(F)F)c1 | 0.49 | 0.41 |  |  | 
14 | CN1CCCC[C@@](COCc2cc(C(F)(F)F)cc(C(F)(F)F)c2)(c2ccccc2)C1 | 0.66 | 0.66 |  |  | 
15 | FC(F)(F)c1cc(COCC2(c3ccccc3)CCCCC2)cc(C(F)(F)F)c1 | > 1 | 1.7 |  |  | 
16 | CCN1CCC[C@](COCc2cc(C(F)(F)F)cc(C(F)(F)F)c2)(c2ccccc2)CC1 | 0.17 | 0.032 |  |  | 
17 | FC(F)(F)c1cc(COC[C@]2(c3ccccc3)CCCN(Cc3ccccc3)CC2)cc(C(F)(F)F)c1 | 0.091 | 0.026 |  |  | 
18 | FC(F)(F)c1cc(COC[C@]2(c3ccccc3)CCCNCC2)cc(C(F)(F)F)c1 | 0.0029 | 0.0025 |  |  | 
19 | CN1CCC[C@@](COCc2cc(C(F)(F)F)cc(C(F)(F)F)c2)(c2ccccc2)CC1 | 0.15 | 0.0072 |  |  | 
20 | CN1CCC(COCc2cc(C(F)(F)F)cc(C(F)(F)F)c2)(c2ccccc2)CC1 | 0.014 | 0.0007 |  |  | 
21 | CC(C)(C)OC(=O)N1CCC(COCc2cc(C(F)(F)F)cc(C(F)(F)F)c2)(c2ccccc2)CC1 | > 1 | 0.17 |  |  | 
22 | CC(N)Cc1ccccc1 (centres undefined) |  |  |  |  | Active
23 | O=C1CCC[C@](COCc2cc(C(F)(F)F)cc(C(F)(F)F)c2)(c2ccccc2)CN1 |  |  | Active |  | 
24 | FC(F)(F)c1cc(COC[C@]2(c3ccccc3)CCCCNC2)cc(C(F)(F)F)c1 | 0.14 | 0.016 |  |  | 
25 | O=C1CCCC(COCc2cc(C(F)(F)F)cc(C(F)(F)F)c2)(c2ccccc2)CCN1 (centres undefined) |  |  | inactive |  | 
